From ChEMBL document CHEMBL3576843, “Neopetrocyclamines A and B, polycyclic diamine alkaloids from the sponge Neopetrosia cf exigua” (2015)

Columns and labels:
Assay type in all cases: functional
SF-295 = assay: Cytotoxicity against human SF295 cells after 48 hrs by XTT assay; conditions: SF-295, 48 h
Summary of the method: (§1)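 Cells seeded at 5000/well in medium lacking phenol red and antibiotics, allowed 60 min to attach, then compound dilutions or DMSO solvent control added. Incubated 48 h with compound; viability measured by XTT proliferation assay per kit protocol; growth inhibition expressed as GI50.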

UO-31 = assay: Cytotoxicity against human UO31 cells after 48 hrs by XTT assay; conditions: UO-31, 48 h; summary of the method: as §1
A498 = assay: Cytotoxicity against human A498 cells after 48 hrs by XTT assay; conditions: A498, 48 h; summary of the method: as §1

Compound	GI50 (SF-295) [µM]	GI50 (UO-31) [µM]	GI50 (A498) [µM]
C1=C[C@H]2/C=C/CCCCC/C=C\CCNCCCNC[C@H]2[C@@H]2CCCC[C@@H]12	> 20	> 20	> 20
C1=C/[C@H]2[C@@H]3CCCC[C@H]3C[C@H]2NCCCN[C@@H]2C[C@@H]3CCCC[C@H]3[C@@H]2/C=C/1	0.8	3	2.9
C1=C/[C@H]2[C@@H]3CCCC[C@H]3C[C@@H]2NCCCN[C@@H]2C[C@@H]3CCCC[C@H]3[C@@H]2/C=C/1 [HALICLONADIAMINE]	6.3	8	5.9
C1=C[C@H]2/C=C/CCCCC/C=C\CCN3C=[N+](CCC3)C[C@H]2[C@@H]2CCCC[C@@H]12	> 20	> 20	> 20
